In ChEMBL document CHEMBL4732102, “Sustainable, three-component, one-pot procedure to obtain active anti-flavivirus agents” (Eur J Med Chem, 2021):
pEC50, pIC50: −log10 of the molar value. The source made the active and inactive calls. The rule behind the calls is not given here.

Tests used:
dengue virus type 2 [1] = experiment: Inhibition of Dengue virus 2 full length NS5 RNA-dependent RNA polymerase assessed as reduction in de novo initiation activity at 30 uM incubated for 1 hr relative to control
In short: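 De novo initiation assay: 100 nM full-length DENV-2 NS5 with 100 nM in vitro transcribed DENV-2 5'UTR-3'UTR RNA, 20 µM each of ATP, GTP and UTP, and 5 µM Atto-CTP. Buffer Tris-HCl pH 7.5 with KCl, 1 mM MgCl2, 0.3 mM MnCl2, Triton X-100 and 10 µM cysteine. Compound at 30 µM; 1 h at 37 °C. Read-out by alkaline phosphatase-released AttoPhos fluorescence (422/566 nm).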

[2] = Selectivity index, ratio of CC50 for human Huh-7 cells to EC50 for dengue virus 2 EDEN 3295 infected in human Huh-7 cells; assay type: toxicity, cell-based; conditions: read-out: Ratio CC50/EC50
Zika virus [3] = experiment: Antiviral activity against Zika virus H/PF/2013 infected in human Huh-7 cells assessed as reduction in virus replication at 10 uM incubated for 24 hrs by plaque reduction assay relative to control; assay type: functional; set-up: scale not given: the % may be the effect or the level left
In short: (§1)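 Huh-7 cells (1 × 10^5 seeded) infected 1 h at 37 °C with DENV-2 EDEN3295 (MOI 0.3) or ZIKV H/PF/2013 (MOI 0.5). Infected cells then treated at a single 10 µM concentration, 24 h for ZIKV and 48 h for DENV-2. Clarified supernatant titred by BHK-21 plaque assay. Viral titre reduction expressed as percent inhibition.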

dengue virus type 2 [4] = experiment: Antiviral activity against dengue virus 2 EDEN 3295 infected in human Huh-7 cells assessed as reduction in virus replication incubated for 48 hrs by plaque reduction assay; assay type: functional, organism-based; conditions: EDEN 3295, Huh-7, 48 h
In short: (§2)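 Huh-7 cells (1 × 10^5 seeded) infected 1 h at 37 °C with ZIKV H/PF/2013 at MOI 0.5 or DENV-2 EDEN3295 at MOI 0.3. Dose–response treatment from 0.01 to 100 µM followed, 24 h for ZIKV and 48 h for DENV-2. Supernatant titre measured by BHK-21 plaque assay. EC50 taken from a sigmoidal fit of titre versus concentration; average ± SE of one experiment in duplicate.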

[5] = Inhibition of Dengue virus 2 full length NS5 RNA-dependent RNA polymerase assessed as reduction in elongation activity incubated for 1 hr; set-up: species or system dengue virus type 2; conditions: for pIC50: read-out: IC50
In short: (§3)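 Elongation (primer-dependent) assay: 100 nM full-length DENV-2 NS5, 100 nM U30-3'UTR template and 3 µM Atto-ATP in 50 mM Tris-HCl pH 7.5, 10 mM KCl, 0.5 mM MnCl2, Triton and 10 µM cysteine. Run 1 h at 37 °C; stopped with alkaline phosphatase and AttoPhos fluorescence read at 422/566 nm. Single point at 30 µM; IC50 is average ± SE of one experiment in duplicate.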

dengue virus type 2 [6] = experiment: Inhibition of Dengue virus 2 full length NS5 RNA-dependent RNA polymerase assessed as reduction in elongation activity at 30 uM incubated for 1 hr relative to control; in short: as §3
[7] = (§4) Cytotoxicity against human Huh-7 cells assessed as reduction in cell viability incubated for 48 hrs by celltiter glo luminescent assay; assay type: cell-based; conditions: Huh-7 cells
In short: (§5)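 Huh-7 cells (2 × 10^4 seeded, DMEM with 10% FBS) exposed to compound for 48 h at 37 °C. Viability read by CellTiter-Glo luminescence as percent of untreated control. CC50 derived from the viability curve.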

[8] = Selectivity index, ratio of CC50 for human Huh-7 cells to EC50 for Zika virus H/PF/2013 infected in human Huh-7 cells; assay type: toxicity, cell-based; conditions: read-out: Ratio CC50/EC50
Zika virus [9] = experiment: Antiviral activity against Zika virus H/PF/2013 infected in human Huh-7 cells assessed as reduction in virus replication incubated for 24 hrs by plaque reduction assay; assay type: functional, organism-based; conditions: H/PF/2013, Huh-7, 24 h; in short: as §2
dengue virus type 2 [10] = experiment: Antiviral activity against dengue virus 2 EDEN 3295 infected in human Huh-7 cells assessed as reduction in virus replication at 10 uM incubated for 48 hrs by plaque reduction assay relative to control; assay type: functional; set-up: scale not given: the % may be the effect or the level left; in short: as §1
Huh-7 = experiment: as §4; assay type: cell-based; conditions: huh-7, 48 h; in short: as §5

SMILES | inhibition (dengue virus type 2 [1]) | pEC50 (dengue virus type 2 [4]) | pIC50 [5] | inhibition (dengue virus type 2 [6]) [%] | IC50 [5] | pEC50 (Zika virus [9]) | selectivity ratio [2] | Activity (Zika virus [3]) [%] | CC50 at 48 h [7] [µM] | selectivity ratio [8] | Activity (dengue virus type 2 [10]) [%] | CC50 (Huh-7)
CC(C)C(CC(=O)O)NC(=O)c1cc(-c2ccccc2)c(=O)n2c1sc1ccc(OC3CCCCC3)cc12 (racemic) | 75% | 5.08 | 4.66 | 92.8 |  |  | 12 | 47.4 | 100 |  |  | 
C[C@H](CO)NC(=O)c1cc(-c2ccccc2)c(=O)n2c1sc1ccc(OC3CCCCC3)cc12 | inactive | 5.24 |  | 42.7 | Not Active | 5.14 | 3 |  | 17.9 | 2.4 |  | 
O=C(NCC1(C(=O)O)CC1)c1cc(-c2ccccc2)c(=O)n2c1sc1ccc(OC3CCCCC3)cc12 | 68.1% | 5.12 | 4.75 | 96.7 |  |  | 13.3 | 15.8 | 100 |  |  | 
CC(CC(=O)O)NC(=O)c1cc(-c2ccccc2)c(=O)n2c1sc1ccc(OC3CCCCC3)cc12 (racemic) | 22.7% |  |  | 69.3 | Not Active |  |  | 29 |  |  | 68.1 | Not Active
O=C(O)C1CCN(C(=O)c2cc(-c3ccccc3)c(=O)n3c2sc2ccc(OC4CCCCC4)cc23)C1 (racemic) | 11% | 5.19 |  | 64.6 | Not Active | 5.09 | > 15.6 |  | > 100 | > 12.2 |  | 
O=C(O)C1CCCN(C(=O)c2cc(-c3ccccc3)c(=O)n3c2sc2ccc(OC4CCCCC4)cc23)C1 (racemic) | inactive |  |  | 64.9 | Not Active |  |  | 26.3 |  |  | 65.3 | Not Active
C#C[C@@]1(O)[C@H](O)[C@@H](CO)O[C@H]1n1ccc2c(N)ncnc21 |  |  |  |  |  |  | 100 |  |  | > 100 |  | 

The remaining molecules from weak to strong by pEC50 (dengue virus type 2 [4]), led by results:

inhibition (dengue virus type 2 [1]) | pEC50 (dengue virus type 2 [4]) | pIC50 [5] | inhibition (dengue virus type 2 [6]) [%] | IC50 [5] | pEC50 (Zika virus [9]) | SMILES | selectivity ratio [2] | Activity (Zika virus [3]) [%] | CC50 at 48 h [7] [µM] | selectivity ratio [8] | Activity (dengue virus type 2 [10]) [%] | CC50 (Huh-7)
81.5% | 5.51 | 4.63 | 95.9 |  |  | CC(C)(CC(=O)O)NC(=O)c1cc(-c2ccccc2)c(=O)n2c1sc1ccc(OC3CCCCC3)cc12 | 32 | 10.6 | 100 |  |  | 
inactive | 5.89 |  | 36.9 | Not Active | 4.95 | O=C(c1cc(-c2ccccc2)c(=O)n2c1sc1ccc(OC3CCCCC3)cc12)N1CCCC(O)C1 (racemic) | 17 |  | 22.2 | 2 |  | 
79.3% | 5.92 | 4.98 | 96.2 |  | 5.30 | O=C(O)CC(NC(=O)c1cc(-c2ccccc2)c(=O)n2c1sc1ccc(OC3CCCCC3)cc12)c1ccccc1 (racemic) | 83 |  | 100 | 20 |  | 
inactive | 5.96 |  | 42.5 | Not Active | 5.09 | C[C@@H](CO)NC(=O)c1cc(-c2ccccc2)c(=O)n2c1sc1ccc(OC3CCCCC3)cc12 | 20 |  | 21.7 | 2.6 |  | 
inactive | 6.05 |  | 37.2 | Not Active | 5.14 | NC(=O)CCNC(=O)c1cc(-c2ccccc2)c(=O)n2c1sc1ccc(OC3CCCCC3)cc12 | 58 |  | 52.3 | 7.1 |  | 
